# ABCG2 block: ABCG2 efflux pump inhibitors, primary screen, multiplex with ABCB1, IgMXP3 cells, flow cytometry. JC-1 efflux. inhibition, % at 6.6 µM. 190,000 compounds, 0.1% hits. AID 1325, 2008;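 active means inhibition above 80%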;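 further: 0% = DMSO and 100% = nicardipine control wells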
#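 Assay system – ABCG2 IgMXP3 and barcoded ABCB1 CCRF-Adr cell mix · Input – 3 million cells/mL in well · Reagent – JC-1 fluorescent substrate · Compound – single test compound dose, 6.6 µM final · Timing – 10 min exposure at 25 °C with rotation, no wash · Detection – flow cytometry of retained JC-1 fluorescence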
# RAM network inh: inhibitors of the yeast RAM network, primary screen, dse1pr::URA3 reporter, 5-FOA selection | 190,000 compounds, 1.8% hits | inhibition, % at 50 µM | AID 868, 2007 | S. cerevisiae dse1pr::URA3 reporter, 5-FOA growth OD615, 2 d; analog-sensitive cbk1-as2 kinase mutant strain;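 active means inhibition above a set limit, 3 SD over mean compound inhibition, cut at about 8.4% in these data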;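 further: 0% = DMSO-only wells with no growth and 100% = 10 µM 1-NA-PP1 full growth; inhibition rescues growth on 5-FOA so higher OD means more RAM inhibition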
# Arbovirus inh: antivirals against arbovirus infection, primary screen, cell-based, full library, 10K replicate subset; arbovirus infection cell-based antiviral screen; 200,000 compounds, 0.37% hits; inhibition, % at 10 µM; in the data active means inhibition above about 30%
# ABCB1 block: ABCB1 efflux pump inhibitors, primary screen, cell-based, multiplex, flow cytometry, ABCG2 counter-screen | ATP-dependent translocase ABCB1 (Homo sapiens), P08183 | CCRF-Adr cells, JC-1 efflux | inhibition, % at 6.6 µM | 190,000 compounds, 0.067% hits | AID 1326, 2008; in the data active means inhibition above about 40%;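 further: 0% = vehicle and 100% = reference inhibitor; higher value means more JC-1 retained so stronger ABCB1 efflux block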
# Target sequence (P08183 whole entry, looked up): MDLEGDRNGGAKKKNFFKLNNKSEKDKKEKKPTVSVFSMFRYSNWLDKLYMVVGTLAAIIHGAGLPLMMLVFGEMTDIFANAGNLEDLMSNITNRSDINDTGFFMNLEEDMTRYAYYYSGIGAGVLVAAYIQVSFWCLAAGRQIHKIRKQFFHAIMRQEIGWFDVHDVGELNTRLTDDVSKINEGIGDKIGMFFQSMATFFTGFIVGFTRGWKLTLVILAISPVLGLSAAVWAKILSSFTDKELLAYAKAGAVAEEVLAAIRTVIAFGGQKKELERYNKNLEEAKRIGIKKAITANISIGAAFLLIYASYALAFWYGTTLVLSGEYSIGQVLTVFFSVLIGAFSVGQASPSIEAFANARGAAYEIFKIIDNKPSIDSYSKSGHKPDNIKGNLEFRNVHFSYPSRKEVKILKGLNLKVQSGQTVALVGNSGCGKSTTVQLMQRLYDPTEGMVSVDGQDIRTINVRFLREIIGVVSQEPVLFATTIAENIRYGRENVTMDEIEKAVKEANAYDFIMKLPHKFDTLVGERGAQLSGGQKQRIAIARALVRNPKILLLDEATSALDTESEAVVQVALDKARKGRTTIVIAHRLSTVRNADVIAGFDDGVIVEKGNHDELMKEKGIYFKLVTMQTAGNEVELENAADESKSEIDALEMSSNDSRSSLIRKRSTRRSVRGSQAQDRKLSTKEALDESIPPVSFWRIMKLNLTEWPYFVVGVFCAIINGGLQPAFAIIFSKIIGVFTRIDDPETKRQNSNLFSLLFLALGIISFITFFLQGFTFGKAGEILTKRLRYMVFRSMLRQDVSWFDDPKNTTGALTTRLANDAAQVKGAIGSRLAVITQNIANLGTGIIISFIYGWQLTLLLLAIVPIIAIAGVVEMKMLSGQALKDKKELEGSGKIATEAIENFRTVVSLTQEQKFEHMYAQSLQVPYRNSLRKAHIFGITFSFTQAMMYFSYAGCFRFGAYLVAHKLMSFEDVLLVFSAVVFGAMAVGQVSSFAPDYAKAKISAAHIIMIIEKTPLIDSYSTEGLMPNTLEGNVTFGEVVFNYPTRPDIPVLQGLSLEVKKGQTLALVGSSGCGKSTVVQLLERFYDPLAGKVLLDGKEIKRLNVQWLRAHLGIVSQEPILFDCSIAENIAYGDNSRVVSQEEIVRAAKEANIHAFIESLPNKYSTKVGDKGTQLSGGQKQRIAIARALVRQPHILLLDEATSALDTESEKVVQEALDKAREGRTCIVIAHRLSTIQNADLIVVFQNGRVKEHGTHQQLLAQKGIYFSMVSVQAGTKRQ
# Starred values were filed as active, the others as inactive. In the library only some 2.3% were active in any assay of this set; here they are far more common.
SMILES,ABCG2 block,RAM network inh,Arbovirus inh,ABCB1 block
CN(c1ccccc1C(=O)Nc1ccc(S(=O)(=O)N2CCCC2)cc1)S(C)(=O)=O,4,1,2,-1
COCCCNC(=O)c1c(N)n(/N=C/c2cccs2)c2nc3ccccc3nc12,6,8.7*,4,2
O=C(COc1cc(=O)n2c(n1)SCCC2)c1ccccc1,1,1,3,0
COc1ccc(C2C3=C(CCCC3=O)Nc3nc(SCc4ccc(C(=O)O)cc4)nn32)cc1OC (stereo not drawn),1,8.8*,-4,0
CN(C)S(=O)(=O)c1ccc(C(=O)Nc2cc(S(=O)(=O)Nc3ccccc3Cl)ccc2N2CCCCC2)cc1,1,8.6*,19,0
CCOc1ccc2nc(SCC(=O)Nc3nonc3C)[nH]c2c1,3,9.1*,-3,0
COc1ccc(C(=O)Nc2c(Cl)cc(Cl)cc2C(=O)NCc2ccco2)cc1,2,3,-21,1
CCOc1ccc2c(c1)-c1c(ssc1=S)C(C)(C)N2C,6,8.8*,-17,0
NC(=O)/C=C\c1cn(-c2ccccc2)nc1-c1ccc2c(c1)OCCO2,4,3,-15,1
Cc1ccc(NC(=O)CCCSc2ccccc2)cc1S(=O)(=O)N1CCOCC1,1,8.9*,6,0
O=C(N=Nc1c(O)n(Cc2ccccc2)c2ccccc12)c1ccc(O)cc1,-2,4,-29,1
CCc1ccc(N2CC(C(=O)Nc3nccs3)CC2=O)cc1 (stereo not drawn),8,0,-2,1
CC1CN(S(=O)(=O)c2cccc3nsnc23)CC(C)O1 (stereo not drawn),0,3,2,0
CCN(CC)C(=O)C(=O)Nc1ccc(F)c(Cl)c1,5,2,15,1
NS(=O)(=O)c1cccc(NC(=O)COC(=O)/C(=C/c2cccs2)c2cccs2)c1,-1,5,7,-1
COc1ccc(NC(=S)N(Cc2cccnc2)Cc2cc3cc(OC)c(OC)cc3[nH]c2=O)cc1,2,8.6*,2,1
CC(=O)c1c(OC(=O)c2ccccc2)c2ccccc2n1C,5,8.4*,0,1
CCOC(=O)c1nn(-c2ccc(OCC)cc2)c2nc(-c3cccc(OC)c3)c(C#N)c(=O)n12,1,9.7*,-9,-1
O=c1c2ccccc2nc(SCc2ccccc2)n1Cc1ccco1,5,7,8,0
CCOC(=O)c1sc(=S)sc1SCc1cccc(C(F)(F)F)c1,0,8.9*,3,0
CCN(CC)S(=O)(=O)c1ccc(C)c(C(=O)Oc2cccc(-c3cnc4ccccc4n3)c2)c1,-5,9.3*,-3,-1
CC(C)CCN(C(=S)NC(=O)C1CCCCC1)c1c(N)n(Cc2ccccc2)c(=O)[nH]c1=O,4,1,32*,1
c1c(C2CCCCC2)n[nH]c1CN1CCCCC1,0,1,2,0
O=C(N=c1ccn(-c2nc3ccccc3nc2NS(=O)(=O)c2ccccc2)cc1)c1cccs1,1,8.5*,4,0
COc1ccc(NC(=O)CC2CCCC2)cc1S(=O)(=O)N1CCCCC1,2,2,10,0
SMILES,ABCG2 block,RAM network inh,Arbovirus inh,ABCB1 block
CCOC(=O)c1c(-c2ccccc2)csc1NC(=O)CSc1nnc(C)s1,28,5,-2,23
CCOc1nc(-c2ccccc2)ccc1-c1noc(-c2cccs2)n1,14,11*,-13,0
Cc1ccc2nc(/C(C#N)=C/c3cn[nH]c3-c3ccc(F)cc3)[nH]c2c1,1,10*,-14,0
O=C(COC(=O)c1ccncc1)Nc1ccccc1,1,2,-2,0
C=CCN1C(=O)C(Cc2ccc(OCC)cc2)S/C1=N\N=C\c1cccs1 (stereo not drawn),0,9.3*,-6,0
CCc1nc2ccccc2n1CC(=O)Nc1cc(C)on1,3,0,-1,0
COc1ccc(C(=O)N/C(=C\c2cn(S(=O)(=O)N(C)C)c3ccccc23)C(=O)NC(C)C)cc1,-2,9.3*,3,-1
CCc1nc2oc3ccccc3c(=O)c2c(=O)n1-c1ccccc1,2,-1,6,1
COC(=O)[C@@H](N)Cc1ccc(O)cc1,0,2,-3,0
CC(C)Cn1c(-c2cccs2)nc2nc3ccccc3nc21,9,0,6,1
COc1ccc2nc(Nc3nc(CSc4ccc(C)cc4)cc(=O)[nH]3)nc(C)c2c1,6,11*,-15,3
CN(C)S(=O)(=O)c1cccc(NC(=O)COC(=O)CCSc2ccc(Cl)cc2)c1,5,8,-13,0
CS(=O)(=O)N(CC(=O)NCCSc1ccccn1)c1ccc(F)cc1,0,2,1,0
Cc1nc(Nc2nc3ccccc3o2)nc2c1CCC2,6,0,-6,1
O=C(CCS(=O)(=O)c1ccc(Br)s1)NC1CCCCCC1,19,0,-3,0
COc1ccc(NS(=O)(=O)c2cc(NC(=O)/C=C/c3cccs3)ccc2N2CCOCC2)cc1,-4,3,64*,-1
COc1cc(NC(=O)c2ccc(NS(=O)(=O)c3c(C)noc3C)cc2)cc(OC)c1,6,11*,0,0
COc1cc(C(c2sc3nc(C)nn3c2O)N2CCOCC2)cc(OC)c1OC (stereo not drawn),7,1,5,0
N#CC1=C(S)N(c2ccc(F)cc2)C(c2ccco2)NC1=O (stereo not drawn),3,4,-4,0
Cc1cc(Nc2ccc(O)cc2)n2c(nc3ccccc32)c1C#N,0,9.1*,0,0
O=S(=O)(c1ccc(Oc2ncnc3scc(-c4ccccc4)c23)cc1)N1CCOCC1,3,7,-1,1
COc1ccc(-c2csc(NC(=S)NC(=O)/C=C/c3ccco3)n2)cc1OC,-1,9.7*,-22,0
CCC1=NN2C(=N)/C(=C\c3cccn3-c3cccc(Cl)c3)C(=O)N=C2S1,1,2,23,1
O=C1CCCN2N=C(SCC(=O)N3N=C(c4ccc(Br)cc4)CC3c3ccc(F)cc3)SC2=N1 (stereo not drawn),6,11*,12,7
COc1ccc(CCNC(=O)CSc2nc(-c3ccco3)cc(C(F)(F)F)n2)cc1OC,46,0,7,1
SMILES,ABCG2 block,RAM network inh,Arbovirus inh,ABCB1 block
COC(=O)c1ccc(C(=O)OC)c(NC(=O)COC(=O)c2ccc(OC)c(OC)c2OC)c1,4,11*,0,1
O=C(Nc1ccccc1C(=O)O)c1ccc(Br)c(S(=O)(=O)NCc2ccccc2)c1,-2,11*,31*,-1
CCN1/C(=C/c2ccc3cc(C)ccc3[n+]2CC)Sc2cc(C)c(C)cc21,47,1,-35,5
NC(=O)C(CC(=O)O)NC(=O)[C@@H]1CCOc2c(I)cc([N+](=O)[O-])cc2C(=O)N[C@@H](CO)C(=O)N[C@@H](Cc2ccc(O)cc2)C(=O)N1 (stereo partly drawn),-1,3,5,0
CC(=O)Nc1ccc(-c2nnc(SCc3c(C)cc(C)cc3C)n2C)cc1,29,8.5*,-17,1
Cn1c(N)c(C(=O)COC(=O)C(Cc2ccccc2)NC(=O)c2ccccc2)c(=O)n(C)c1=O (stereo not drawn),2,0,-1,-1
